Active and inactive are the calls of the source. The calls are words filed in the database; no cut-off is given here.
What was measured:
[1] = biological target: T1, Acetylcholinesterase (Homo sapiens, UniProt P22303); test: Inhibition of acetylcholinesterase isolated from human red blood cells using acetylthiocholine as substrate preincubated for 5 mins followed by substrate addition measured every 2 mins by Ellman's method
Procedure, shortened: (§1)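 Buffer was 0.1 M potassium phosphate, pH 7.4, with DTNB and enzyme (10 µL of 2.0 units/mL stock) in a 100 µL mix. Substrate was iodide salt (20 µL of 0.01 M). Inhibitor range 10-3–10-9 M. Absorbance rise read at 412 nm, 37 °C. Each concentration run in triplicate. IC50 is the concentration giving 50% loss of activity. Screening done at 10 µM before IC50 work.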

[2] = biological target: Cholinesterase (Homo sapiens) (UniProt P06276); test: Inhibition of butyrylcholinesterase isolated from human plasma at 10 uM using butyrylthiocholine as substrate preincubated for 5 mins followed by substrate addition measured every 2 mins by Ellman's method; procedure, shortened: as §1
Sequence of Cholinesterase (Homo sapiens) (P06276 whole entry): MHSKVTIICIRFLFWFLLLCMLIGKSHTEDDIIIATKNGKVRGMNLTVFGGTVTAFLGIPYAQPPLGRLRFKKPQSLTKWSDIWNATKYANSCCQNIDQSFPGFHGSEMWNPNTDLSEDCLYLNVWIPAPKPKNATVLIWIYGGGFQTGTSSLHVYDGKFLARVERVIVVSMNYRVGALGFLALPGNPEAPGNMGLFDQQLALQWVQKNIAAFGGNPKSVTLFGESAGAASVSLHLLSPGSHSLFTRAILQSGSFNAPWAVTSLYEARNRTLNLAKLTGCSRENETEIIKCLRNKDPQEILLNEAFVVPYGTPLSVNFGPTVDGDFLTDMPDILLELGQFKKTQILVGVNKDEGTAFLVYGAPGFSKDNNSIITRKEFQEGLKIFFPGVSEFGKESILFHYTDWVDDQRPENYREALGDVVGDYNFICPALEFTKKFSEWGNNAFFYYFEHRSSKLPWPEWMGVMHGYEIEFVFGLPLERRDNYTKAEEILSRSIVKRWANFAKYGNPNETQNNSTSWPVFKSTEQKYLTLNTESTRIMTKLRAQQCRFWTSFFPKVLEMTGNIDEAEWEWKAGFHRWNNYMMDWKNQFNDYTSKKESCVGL

[3] = biological target: Amyloid-beta precursor protein (Homo sapiens) (UniProt P05067); test: Inhibition of amyloid beta 42 (unknown origin) self aggregation at 50 uM by ThT-based fluorometric method relative to control
Sequence of Amyloid-beta precursor protein (Homo sapiens) (P05067 whole entry): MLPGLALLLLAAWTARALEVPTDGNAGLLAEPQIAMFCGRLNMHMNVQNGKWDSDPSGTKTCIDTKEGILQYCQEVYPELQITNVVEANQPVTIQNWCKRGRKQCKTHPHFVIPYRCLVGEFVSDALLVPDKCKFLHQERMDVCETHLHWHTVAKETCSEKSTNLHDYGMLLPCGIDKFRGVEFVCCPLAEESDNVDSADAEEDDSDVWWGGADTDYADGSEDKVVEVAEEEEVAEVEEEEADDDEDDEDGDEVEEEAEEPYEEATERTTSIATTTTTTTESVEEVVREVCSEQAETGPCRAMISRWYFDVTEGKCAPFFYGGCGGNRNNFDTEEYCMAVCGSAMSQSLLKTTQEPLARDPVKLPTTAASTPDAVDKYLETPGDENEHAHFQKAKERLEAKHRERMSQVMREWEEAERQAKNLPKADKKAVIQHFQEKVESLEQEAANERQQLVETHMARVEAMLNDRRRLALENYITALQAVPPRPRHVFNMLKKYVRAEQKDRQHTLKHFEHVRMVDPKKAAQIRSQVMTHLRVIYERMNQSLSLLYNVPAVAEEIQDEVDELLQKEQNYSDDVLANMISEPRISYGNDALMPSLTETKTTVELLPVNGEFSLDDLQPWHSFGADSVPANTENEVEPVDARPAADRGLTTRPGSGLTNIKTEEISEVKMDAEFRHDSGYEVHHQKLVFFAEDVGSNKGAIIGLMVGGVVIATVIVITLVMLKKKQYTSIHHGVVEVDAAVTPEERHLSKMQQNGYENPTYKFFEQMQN
Procedure, shortened: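 Pretreated Aβ42 (50 µM final) was incubated at 30 °C in 10 mM phosphate buffer pH 8.0 with 10 mM NaCl, with or without inhibitor (50 µM). Samples were then diluted in 50 mM glycine-NaOH pH 8.5 containing 1.5 µM ThT. Fluorescence (ex 446/em 490 nm) was scanned for 300 s, plateau values averaged minus ThT background, giving % inhibition.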

[4] = Antioxidant activity of the compound assessed as DPPH radical scavenging activity after 30 mins; type: functional
Procedure, shortened: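 DPPH (0.2 mM solution) was mixed 1:1 in methanol with compound (10-3–10-6 M). After 30 min at laboratory temperature, absorbance was read at 517 nm. Triplicates per concentration; EC50 is the concentration giving a 50% decrease in DPPH activity.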

[5] = Neurotoxicity against Wistar rat primary cerebellar granule neurons assessed as decrease in cell survival at 5 to 50 uM after 24 hrs by MTT assay; type: toxicity, cell-based; conditions: primary cerebellar granule neuron
[6] = test system: Astrocyte; test: Antineuroinflammatory activity against LPS-induced Wistar rat primary astrocytes assessed as decrease in nitrite production after 24 hrs by Griess method; type: functional, cell-based
Procedure, shortened: (§2)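 Microglia (shaken off) and astrocytes (trypsinized remainder) came from newborn Wistar rat cortical mixed glia grown 10–13 days. Cells were co-treated 24 h with LPS and compound (10–50 µM). Nitrite in the medium was measured by Griess reaction (sulfanilamide 5 mM, NEDA 40 mM) against a NaNO2 standard curve. Mean ± SE of 3 experiments, each at least in quadruplicate.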

[7] = test system: Microglia; test: Antineuroinflammatory activity against LPS-induced Wistar rat primary microglia cells assessed as decrease in nitrite production after 24 hrs by Griess method; type: functional, cell-based; procedure, shortened: as §2
[8] = test system: Astrocyte; test: Immunomodulatory activity in LPS-induced Wistar rat primary astrocytes assessed as decrease in iNOS expression at 10 to 50 uM after 24 hrs by Western blot method; type: functional, cell-based
Procedure, shortened: (§3)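 Rat primary microglia or astrocytes were exposed 24 h to LPS with compound (0–50 µM), then lysed; protein was measured by Lowry. Immunoblots used anti-iNOS, anti-TREM2 or anti-MRC1 with GAPDH as loading control, read by ECL and densitometry. Values are % of LPS alone; mean ± SE of 3 experiments.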

[9] = test system: Microglia; test: Immunomodulatory activity in LPS-induced Wistar rat primary microglia cells assessed as decrease in iNOS expression at 10 to 50 uM after 24 hrs by Western blot method; type: functional, cell-based; procedure, shortened: as §3
[10] = test system: Primary glial cell; test: Immunomodulatory activity in LPS-induced Wistar rat primary glial cells assessed as decrease in MRC1 expression at 10 to 50 uM after 24 hrs by Western blot method; type: functional, cell-based; procedure, shortened: as §3
[11] = test system: Primary glial cell; test: Immunomodulatory activity in LPS-induced Wistar rat primary glial cells assessed as decrease in TREME2 expression after 24 hrs by Western blot method; type: functional, cell-based; procedure, shortened: as §3
[12] = test system: Primary glial cell; test: Immunomodulatory activity in LPS-induced Wistar rat primary glial cells assessed as decrease in TREME2 mRNA expression after 24 hrs; type: functional, cell-based
[13] = test system: Primary glial cell; test: Immunomodulatory activity in LPS-induced Wistar rat primary glial cells assessed as decrease in iNOS mRNA expression after 24 hrs; type: functional, cell-based
[14] = test system: HepG2; test: Hepatotoxicity against human HepG2 cells assessed as decrease in cell viability at 5 to 50 uM after 24 hrs by MTT assay; type: toxicity, cell-based; conditions: hepg2, 24 h
Procedure, shortened: (§4)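 HepG2 cells in high-glucose DMEM with 10% FBS were seeded at 8 x 10^3 cells/well, then exposed to 0–50 µM compound for 24 h in serum-free medium. MTT (0.1 mg/mL) was added for 20 min at 37 °C in the dark, formazan dissolved in Tris-HCl/5% Triton X-100, absorbance read at 570 nm. Viability as % of control; mean ± SE, four experiments at least in quadruplicate.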

[15] = biological target: T1, Acetylcholinesterase; test: Inhibition of acetylcholinesterase isolated from human red blood cells at 10 uM using acetylthiocholine as substrate preincubated for 5 mins followed by substrate addition measured every 2 mins by Ellman's method; procedure, shortened: as §1
[16] = Neurotoxicity against Wistar rat primary cerebellar granule neurons assessed as decrease in cell survival at 5 uM after 24 hrs by MTT assay; type: toxicity, cell-based; conditions: primary cerebellar granule neuron
Procedure, shortened: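 Cerebellar granule neurons came from 7-day-old Wistar rat pups, plated on poly-L-lysine in BME with 10% FBS and 25 mM KCl. Cytosine arabinoside (10 µmol/L) was added at 16 h. At 7 DIV, cells were moved to serum-free medium and exposed to 0–50 µM compound for 24 h. Survival was read by MTT at 570 nm as % of control; mean ± SE, four experiments at least in quadruplicate.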

[17] = biological target: Acetylcholinesterase (Electrophorus electricus, UniProt O42275); test: Displacement of propidium iodide from electric eel AChE by spectrofluorometric method
Sequence of Acetylcholinesterase (Electrophorus electricus, UniProt O42275) (O42275 whole entry): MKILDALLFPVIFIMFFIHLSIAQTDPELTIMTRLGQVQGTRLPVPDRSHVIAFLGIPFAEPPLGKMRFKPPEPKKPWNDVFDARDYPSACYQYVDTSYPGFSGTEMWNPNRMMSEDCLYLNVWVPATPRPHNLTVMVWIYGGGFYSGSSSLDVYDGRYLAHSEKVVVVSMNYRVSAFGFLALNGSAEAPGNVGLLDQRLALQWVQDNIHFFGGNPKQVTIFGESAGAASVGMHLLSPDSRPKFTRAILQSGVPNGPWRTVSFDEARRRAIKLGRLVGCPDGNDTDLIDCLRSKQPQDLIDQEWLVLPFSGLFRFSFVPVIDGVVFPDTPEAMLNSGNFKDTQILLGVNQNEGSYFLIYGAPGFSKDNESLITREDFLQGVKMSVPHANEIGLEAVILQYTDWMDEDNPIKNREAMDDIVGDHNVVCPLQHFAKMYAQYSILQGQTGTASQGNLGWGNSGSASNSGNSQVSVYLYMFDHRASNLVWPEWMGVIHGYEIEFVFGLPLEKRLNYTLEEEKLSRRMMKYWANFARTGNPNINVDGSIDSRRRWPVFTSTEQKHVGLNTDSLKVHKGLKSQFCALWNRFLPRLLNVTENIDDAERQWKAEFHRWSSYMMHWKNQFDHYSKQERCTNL
Procedure, shortened: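 Back-titration of a preformed EeAChE (2 µM)–propidium iodide (8 µM) complex in 1.0 mM Tris-HCl pH 8.0, with inhibitor added stepwise (final 8–56 µM; methanol stock). Fluorescence read at 635 nm, excitation 535 nm. Blanks were run for propidium alone, inhibitor plus propidium, and enzyme alone. KD derived by the Taylor–Lappi treatment, taking propidium KD = 0.7 µM.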

[18] = Neurotoxicity against Wistar rat primary cerebellar granule neurons assessed as decrease in cell survival at 25 to 50 uM after 24 hrs by MTT assay; type: toxicity, cell-based; conditions: primary cerebellar granule neuron
[19] = biological target: Cholinesterase (Homo sapiens) (UniProt P06276); test: Inhibition of butyrylcholinesterase isolated from human plasma up to 100 uM using butyrylthiocholine as substrate preincubated for 5 mins followed by substrate addition measured every 2 mins by Ellman's method; procedure, shortened: as §1
[20] = Hepatotoxicity against human HepG2 cells assessed as cell viability at 5 to 50 uM after 24 hrs by MTT assay relative to control; type: toxicity, cell-based; conditions: read-out: Activity; procedure, shortened: as §4

T1 sequence (P22303 whole entry): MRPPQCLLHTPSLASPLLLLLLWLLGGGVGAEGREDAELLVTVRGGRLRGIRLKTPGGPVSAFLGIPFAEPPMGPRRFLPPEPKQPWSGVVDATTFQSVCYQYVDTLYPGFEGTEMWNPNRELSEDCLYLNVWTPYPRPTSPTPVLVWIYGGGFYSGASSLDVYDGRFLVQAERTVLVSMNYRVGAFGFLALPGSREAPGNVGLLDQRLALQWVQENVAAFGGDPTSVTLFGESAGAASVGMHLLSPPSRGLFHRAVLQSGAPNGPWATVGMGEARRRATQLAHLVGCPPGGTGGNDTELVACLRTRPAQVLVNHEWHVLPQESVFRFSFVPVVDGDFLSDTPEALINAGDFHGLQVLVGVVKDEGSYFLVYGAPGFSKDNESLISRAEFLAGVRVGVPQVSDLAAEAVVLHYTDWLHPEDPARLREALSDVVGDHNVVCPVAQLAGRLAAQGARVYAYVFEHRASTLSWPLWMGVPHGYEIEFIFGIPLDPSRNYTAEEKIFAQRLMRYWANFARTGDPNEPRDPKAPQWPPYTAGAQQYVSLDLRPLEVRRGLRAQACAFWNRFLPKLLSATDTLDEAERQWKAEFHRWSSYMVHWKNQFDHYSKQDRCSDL

With `Oc1cc(O)cc(/C=C/c2ccc(Nc3c4c(nc5cc(Cl)ccc35)CCCC4)cc2)c1` the IC50 [1] was 8.8 µM, the inhibition [2] was “inactive” and the inhibition [3] was 31.2%. The EC50 [4] was > 5000 µM, the Activity [5] was “Non-Toxic” and the Activity [6] was “Dose-dependent effect”. For the same compound, the Activity [7] was “Dose-dependent effect”, the Activity [8] was “Active” and the Activity [9] was “Active”. For the same compound, the Activity [10] was “Active”, the Activity [11] was “Dose-dependent effect” and the Activity [12] was “Active”. For the same compound, the Activity [13] was “Active” and the Activity [14] was “Toxic”.
Work on `Cc1c(C)c2c(c(C)c1O)CCC(C)(C(=O)O)O2` (stereo unspecified) [TROLOX] yielded an EC50 [4] of 16.2 µM.
With `COc1cc(/C=C/c2ccc(Nc3c4c(nc5ccc(OC)cc35)CCCC4)cc2)cc(OC)c1` the inhibition [15] was “inactive”, the inhibition [2] was “inactive” and the Activity [16] was “Toxic”. For the same compound, the Activity [14] was “Toxic”.
With `COc1cc(CCc2ccc(Nc3c4c(nc5cc(Cl)ccc35)CCCC4)cc2)cc(OC)c1` the IC50 [1] was 0.8 µM, the inhibition [2] was “inactive” and the Kd [17] was 7.31 µM. For the same compound, the inhibition [3] was 17.6%, the EC50 [4] was 155 µM and the Activity [16] was “Toxic”. For the same compound, the Activity [14] was “Toxic”.
For `COc1cc(/C=C/c2ccc(Nc3c4c(nc5ccccc35)CCCC4)cc2)cc(OC)c1`, the inhibition [15] was “inactive”, the inhibition [2] was “inactive” and the Activity [18] was “Toxic”. For the same compound, the Activity [14] was “Toxic”.
For `Oc1ccc(/C=C/c2cc(O)cc(O)c2)cc1` [RESVERATROL], the inhibition [15] was “inactive”, the inhibition [19] was “inactive” and the inhibition [3] was 30%. The EC50 [4] was 25.6 µM and the Activity [14] was “Non-Toxic”.
Work on `CC(=O)N[C@@H](CS)C(=O)O` [ACETYLCYSTEINE] yielded an EC50 [4] of 28 µM.
With `COc1cc(/C=C/c2ccc(Nc3c4c(nc5cc(Cl)ccc35)CCCC4)cc2)cc(OC)c1` the inhibition [15] was “inactive”, the inhibition [2] was “inactive” and the inhibition [3] was 21.6%. For the same compound, the Activity [16] was “Toxic” and the viability at 24 h, up to 50 µM [20] was 70%.
With `COc1cc(CCc2ccc(Nc3c4c(nc5ccccc35)CCCC4)cc2)cc(OC)c1` the IC50 [1] was 14.2 µM, the inhibition [2] was “inactive” and the Activity [16] was “Toxic”. The Activity [14] was “Toxic”.
For `COc1cc(CCc2ccc(Nc3c4c(nc5ccc(OC)cc35)CCCC4)cc2)cc(OC)c1`, the inhibition [15] was “inactive”, the inhibition [2] was “inactive” and the Activity [16] was “Toxic”. The Activity [14] was “Toxic”.
In the case of `Oc1cc(O)cc(CCc2ccc(Nc3c4c(nc5cc(Cl)ccc35)CCCC4)cc2)c1`, the IC50 [1] is reported as 1.3 µM, the inhibition [2] is reported as “inactive” and the inhibition [3] is reported as 37.3%. For the same compound, the EC50 [4] was > 5000 µM, the Activity [18] was “Toxic” and the Activity [14] was “Toxic”.
In the case of `COc1ccc2nc3c(c(N)c2c1)CCCC3`, the inhibition [3] is reported as < 5%.

Source: ChEMBL document CHEMBL4004805, “Tacrine-resveratrol fused hybrids as multi-target-directed ligands against Alzheimer's disease” (Eur J Med Chem, 2017)
